Active and inactive are the calls of the source. The rule behind the calls is not given here.
What was measured:
[1] = target: T1, 6-phosphofructo-2-kinase/fructose-2,6-bisphosphatase 3 (Homo sapiens, UniProt Q16875); test: Inhibition of human recombinant GST-tagged PFKFB3 expressed in Escherichia coli BL21(DE3) using fructose 6-phosphate as substrate preincubated for 30 mins before substrate addition measured after 60 mins by kinase-glo assay
Procedure, shortened: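 GST-tagged human PFKFB3 was purified on glutathione sepharose. The compound was preincubated with enzyme for 30 min at 30 °C in 40 mM Tris pH 7.5, 20 mM MgCl2, 0.1 mg/mL BSA. ATP and F6P were then added in buffer containing 25 µM ATP and 1.25 mM F6P, for 60 min at 30 °C. Remaining ATP was read by Kinase-Glo luminescence. IC50 came from nonlinear regression, mean ± SD of ≥3 independent experiments.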

[2] = target: T1, 6-phosphofructo-2-kinase/fructose-2,6-bisphosphatase 3; test: Inhibition of PFKFB3-mediated glycolysis in human MDA-MB-231 cells assessed as extracellular acidification rate at 10 uM after 60 mins; format: cell-based
Procedure, shortened: (§1)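 MDA-MB-231 cells were seeded at 15,000/well for 24 h, then switched to assay medium in an XF24 analyzer. After 2 baseline readings, compound (10 µM) was injected and ECAR tracked for 2 h. 2-Deoxyglucose (100 mM) was then injected as positive control and ECAR followed 32 min more. ECAR was expressed as % of baseline, with protein measured by BCA after RIPA lysis; n = 3.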

[3] = target: T1, 6-phosphofructo-2-kinase/fructose-2,6-bisphosphatase 3; test: Inhibition of PFKFB3-mediated glycolysis in human MDA-MB-231 cells assessed as extracellular acidification rate at 10 uM after 2 hrs; format: cell-based; procedure, shortened: as §1
[4] = target: T1, 6-phosphofructo-2-kinase/fructose-2,6-bisphosphatase 3; test: Inhibition of PFKFB3 (unknown origin)
[5] = Solubility of the compound; format: physicochemical
[6] = target: T1, 6-phosphofructo-2-kinase/fructose-2,6-bisphosphatase 3; test: Inhibition of PFKFB3 in human HeLa cells assessed as reduction of lactate secretion at IC50 after 8 hrs; format: cell-based
[7] = target: T1, 6-phosphofructo-2-kinase/fructose-2,6-bisphosphatase 3; test: Inhibition of PFKFB3 in human HeLa cells assessed as reduction of fructose 2,6-bisphosphate level at IC50 after 8 hrs; format: cell-based
[8] = target: T1, 6-phosphofructo-2-kinase/fructose-2,6-bisphosphatase 3; conditions: 250 uM

T1 sequence (Q16875 whole entry): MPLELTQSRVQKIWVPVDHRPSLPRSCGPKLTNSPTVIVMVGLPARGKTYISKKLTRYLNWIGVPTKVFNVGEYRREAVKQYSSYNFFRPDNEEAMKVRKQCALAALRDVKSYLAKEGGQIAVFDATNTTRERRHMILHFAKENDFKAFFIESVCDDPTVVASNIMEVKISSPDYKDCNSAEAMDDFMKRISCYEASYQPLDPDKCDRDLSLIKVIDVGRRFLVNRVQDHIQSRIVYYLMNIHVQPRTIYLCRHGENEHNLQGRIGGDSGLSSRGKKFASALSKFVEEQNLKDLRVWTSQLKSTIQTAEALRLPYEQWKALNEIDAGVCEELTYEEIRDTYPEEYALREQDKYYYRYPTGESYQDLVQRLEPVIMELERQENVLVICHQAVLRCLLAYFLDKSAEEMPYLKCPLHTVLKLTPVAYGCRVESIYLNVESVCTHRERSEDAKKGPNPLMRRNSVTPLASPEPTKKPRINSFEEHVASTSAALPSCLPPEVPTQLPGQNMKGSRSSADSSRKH

Structure (SMILES): CC(=O)c1nnn(-c2cnn(Cc3ccccc3)c(=O)c2)c1C
- IC50 [1]: > 10000 µM

Structure (SMILES): O=c1c(Br)c(N2CCOCC2)cnn1-c1ccccc1
- IC50 [1]: > 1000 µM

Structure (SMILES): NC(=O)CNc1cnn(-c2ccccc2)c(=O)c1Br
- IC50 [1]: > 1000 µM

Structure (SMILES): CC(=O)c1nnn(-c2cnn(-c3ccccc3)c(=O)c2Cl)c1C
- IC50 [1]: 26 µM

Structure (SMILES): O=c1c(Br)c(N2CC3(COC3)C2)cnn1-c1ccccc1
- IC50 [1]: > 1000 µM

Structure (SMILES): O=c1c(Br)c(NCC2CCCO2)cnn1-c1ccccc1 (stereo unspecified)
- IC50 [1]: > 1000 µM

Structure (SMILES): CC(=O)c1nnn(-c2cnn(CCCc3ccccc3)c(=O)c2Br)c1C
- IC50 [1]: 11 µM
- inhibition [2]: 30%

Structure (SMILES): CC(=O)c1nnn(-c2cnn(Cc3ccc(NCCN(C)C)cc3)c(=O)c2Br)c1C
- IC50 [1]: > 500 µM

Structure (SMILES): CC(=O)c1nnn(-c2cnn(-c3ccc(C#N)cc3)c(=O)c2Br)c1C
- IC50 [1]: 8.4 µM

Structure (SMILES): CC(=O)c1nnn(-c2cnn(-c3ccccc3)c(=O)c2Br)c1C
- IC50 [1]: 7.4 µM
- inhibition [3]: inactive

Structure (SMILES): CC(=O)c1nnn(-c2cnn(Cc3ccc(I)cc3)c(=O)c2Br)c1C
- IC50 [1]: 8.7 µM

Structure (SMILES): O=C(O)c1ccc(NS(=O)(=O)c2cccc3ccccc23)cc1O
- IC50 [1]: 27 µM
- IC50 [4]: 27 µM

Structure (SMILES): O=C(/C=C/c1cccnc1)c1ccncc1
- inhibition [3]: inactive
- IC50 [4]: 25 µM

Structure (SMILES): CC(=O)c1nnn(-c2cnn(-c3ccccc3)c(=O)c2C(C)C)c1C
- IC50 [1]: > 500 µM

Structure (SMILES): O=C(c1ccncc1)c1cc2c(ccc3ccccc32)[nH]1
- solubility [5]: Insoluble
- IC50 [4]: > 1000 µM

Structure (SMILES): CC(=O)c1nnn(-c2cnn(-c3ccc(Cl)cc3)c(=O)c2Br)c1C
- IC50 [1]: 7 µM
- inhibition [2]: 30%

Structure (SMILES): CC(=O)c1nnn(-c2cnn(CCc3ccccc3)c(=O)c2Br)c1C
- IC50 [1]: 2.6 µM

Structure (SMILES): CC(=O)c1nnn(-c2cnn(-c3ccc(OC(F)(F)F)cc3)c(=O)c2Br)c1C
- IC50 [1]: 9.1 µM
- inhibition [2]: 30%

Structure (SMILES): CCOC(=O)c1cn(-c2cnn(-c3ccccc3)c(=O)c2N2CC3(COC3)C2)nn1
- IC50 [1]: 55 µM

Structure (SMILES): CCOc1c(-n2nnc(C(C)=O)c2C)cnn(-c2ccccc2)c1=O
- IC50 [1]: > 1000 µM

Structure (SMILES): N#Cc1cccc2c1CCN(c1cnn(-c3ccccc3)c(=O)c1Br)C2
- IC50 [1]: > 500 µM

Structure (SMILES): CC(=O)c1nnn(-c2cnn(-c3cncnc3)c(=O)c2Br)c1C
- IC50 [1]: 9.6 µM
- inhibition [2]: 30%

Structure (SMILES): O=c1c(-c2ccc(O)cc2)coc2c(O)c(O)ccc12
- inhibition [6]: > 30%
- inhibition [7]: 40%

Structure (SMILES): CC(=O)c1nnn(-c2cnn(Cc3ccccc3)c(=O)c2Br)c1C
- IC50 [1]: 3.4 µM

Structure (SMILES): CC(=O)c1nnn(-c2cnn(-c3ccccc3)c(=O)c2I)c1C
- IC50 [1]: 13 µM

Structure (SMILES): O=C(/C=C/c1ccc2ccccc2n1)c1ccncc1
- IC50 [1]: > 1000 µM
- inhibition [8]: 26%

From ChEMBL document CHEMBL3102712, “Targeting the Warburg Effect in cancer; relationships for 2-arylpyridazinones as inhibitors of the key glycolytic enzyme 6-phosphofructo-2-kinase/2,6-bisphosphatase 3 (PFKFB3)” (Bioorg Med Chem, 2014)
